Results reported in article PMC10585311 (Saudi Pharmaceutical Journal : SPJ, 2023).

What was measured:
brine shrimp nauplii = assay: Brine shrimp lethality assay; type: in vivo; conditions: for percentage of dead shrimp (deaths): after 24 and 48 h
Outline: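 Brine shrimp lethality assay. Test compounds were dissolved in DMSO and made up at four levels. Each vial held 5 mL NaCl solution and one of four sample levels (A–D: 4, 8, 16, 32). Each vial received 10 nauplii, with triplicate vials per level. Mortality was scored at each level and averaged as percent.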

S. aureus = assay: Disc diffusion antibacterial screening; type: cell-based; conditions: S. aureus (G + ve)
Outline: (§1)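 Disc diffusion on standard nutrient agar as the basal medium. Values are from triplicate experiments. Significance was set at p < 0.05.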

S. typhi = assay: Disc diffusion antibacterial screening; type: cell-based, Salmonella typhi; conditions: S. typhi (G–ve)
Outline: as §1

E. coli = assay: Disc diffusion antibacterial screening; type: cell-based, Escherichia coli; conditions: E. coli (G–ve)
Outline: as §1

Aspergillus flavus = assay: Mycelial growth inhibition, poisoned food technique; type: cell-based; conditions: in DMSO (20 μg/μL)
B. cereus = assay: Disc diffusion antibacterial screening; type: cell-based, Bacillus cereus
Outline: as §1

B. subtilis = assay: Disc diffusion antibacterial screening; type: cell-based, Bacillus subtilis; conditions: B. subtilis (G + ve)
Outline: as §1

Aspergillus niger = assay: Mycelial growth inhibition, poisoned food technique; type: cell-based; conditions: in DMSO (20 μg/μL)
P. aeruginosa = assay: Disc diffusion antibacterial screening; type: cell-based, Pseudomonas aeruginosa; conditions: P. aeruginosa (G–ve)
Outline: as §1

tested bacteria = assay: Disc diffusion antibacterial screening, overall statements; type: cell-based
Outline: as §1

CO[C@H]1O[C@H](COC(c2ccccc2)(c2ccccc2)c2ccccc2)[C@@H](OC(=O)c2ccc(C(C)(C)C)cc2)[C@H](OC(=O)c2ccc(C(C)(C)C)cc2)[C@H]1OC(=O)c1ccc(C(C)(C)C)cc1 [Compound 5, Methyl 2,3,4-tri-O-(4-t-butylbenzoyl)-6-O-(triphenylmethyl)-α-D-glucopyranoside]
percentage of dead shrimp (deaths) (brine shrimp nauplii): 48.21%
Diameter of Inhibition Zones (S. aureus): *17 ± 0.1 mm
Diameter of Inhibition Zones (S. typhi): 10 ± 0.4 mm
Diameter of Inhibition Zones (E. coli): *15 ± 0.2 mm
Percent inhibition of fungal mycelial growth (Aspergillus flavus): *59.54 ± 0.14%
zone of inhibition (B. cereus): 17 ± 0.1 mm

COc1ccc(C(=O)OC[C@H]2O[C@H](OC)[C@H](O)[C@@H](O)[C@@H]2O)cc1 [Compound 7, Methyl 6-O-(4-methoxybenzoyl)-α-D-glucopyranoside]
Diameter of Inhibition Zones (S. aureus): 10 ± 0.1 mm
Diameter of Inhibition Zones (E. coli): 9 ± 0.4 mm
Diameter of Inhibition Zones (B. subtilis): *12 ± 0.2 mm
Percent inhibition of fungal mycelial growth (Aspergillus flavus): 35.38 ± 0.32%
Percent inhibition of fungal mycelial growth (Aspergillus niger): 48.40 ± 0.22%

CC[C@H]1OC(=O)[C@H](C)[C@@H](O[C@H]2C[C@@](C)(OC)[C@@H](O)[C@H](C)O2)[C@H](C)[C@@H](O[C@@H]2O[C@H](C)C[C@H](N(C)C)[C@H]2O)[C@](C)(O)C[C@@H](C)CN(C)[C@H](C)[C@@H](O)[C@]1(C)O [Azithromycin, reference compound]
Diameter of Inhibition Zones (S. aureus): **18 ± 0.5 mm
Diameter of Inhibition Zones (S. typhi): **19 ± 0.5 mm
Diameter of Inhibition Zones (E. coli): **17 ± 0.4 mm
Diameter of Inhibition Zones (B. subtilis): **19 ± 0.6 mm
Diameter of Inhibition Zones (P. aeruginosa): **17 ± 0.5 mm

CCCCCCCCCCCC(=O)O[C@@H]1[C@@H](OC(=O)CCCCCCCCCCC)[C@@H](OC)O[C@H](COC(=O)c2ccc(OC)cc2)[C@H]1OC(=O)CCCCCCCCCCC [Compound 8, Methyl 2,3,4-tri-O-lauroyl-6-O-(4-methoxybenzoyl)-α-D-glucopyranoside]
toxicity to brine shrimp (brine shrimp nauplii): less toxic
Diameter of Inhibition Zones (S. aureus): 11 ± 0.2 mm
Diameter of Inhibition Zones (E. coli): 10 ± 0.1 mm
Diameter of Inhibition Zones (B. subtilis): 9 ± 0.3 mm
Percent inhibition of fungal mycelial growth (Aspergillus flavus): *63.31 ± 0.51%
Percent inhibition of fungal mycelial growth (Aspergillus niger): *66.41 ± 0.37%

CO[C@H]1O[C@H](COC(c2ccccc2)(c2ccccc2)c2ccccc2)[C@@H](O)[C@H](O)[C@H]1O [Compound 2, Methyl 6-O-(triphenylmethyl)-α-D-glucopyranoside]
percentage of dead shrimp (deaths) (brine shrimp nauplii): 32.11%
Diameter of Inhibition Zones (E. coli): 9 ± 0.2 mm
Diameter of Inhibition Zones (B. subtilis): 8 ± 0.5 mm
Percent inhibition of fungal mycelial growth (Aspergillus flavus): 33.33%
Percent inhibition of fungal mycelial growth (Aspergillus niger): 36.43%
Diameter of Inhibition Zones (P. aeruginosa): 9 ± 0.1 mm

C[C@@H]1[C@H](O)[C@@H](C)/C=C/C=C/CC/C=C/C=C/C=C/C=C/C(O[C@H]2O[C@H](C)[C@@H](O)[C@H](N)[C@@H]2O)CC2O[C@](O)(CC(O)C(O)CCC(O)CC(O)CC(O)CC(=O)O[C@H]1C)CC(O)C2C(=O)O (stereo partly drawn) [Nystatin, reference compound]
Percent inhibition of fungal mycelial growth (Aspergillus flavus): **63.10 ± 0.09%
Percent inhibition of fungal mycelial growth (Aspergillus niger): **66.40 ± 0.05%

CCCCCCCCCCCCCC(=O)O[C@@H]1[C@@H](OC(=O)CCCCCCCCCCCCC)[C@@H](OC)O[C@H](COC(c2ccccc2)(c2ccccc2)c2ccccc2)[C@H]1OC(=O)CCCCCCCCCCCCC [Compound 4, Methyl 2,3,4-tri-O-myristoyl-6-O-(triphenylmethyl)-α-D-glucopyranoside]
percentage of dead shrimp (deaths) (brine shrimp nauplii): 47.64%
Diameter of Inhibition Zones (S. typhi): 9 ± 0.5 mm
Diameter of Inhibition Zones (B. subtilis): 10 ± 0.3 mm
Percent inhibition of fungal mycelial growth (Aspergillus niger): 31.92%
Diameter of Inhibition Zones (P. aeruginosa): 8 ± 0.2 mm

Methyl 2,3,4-tri-O-lauryl-6-O-(triphenylmethyl)-α-D-glucopyranoside [Compound 3]
toxicity to brine shrimp (brine shrimp nauplii): less toxic
inhibitory activity (tested bacteria; tested gram-positive bacteria): did not show any inhibitory activity
Diameter of Inhibition Zones (S. typhi): 10 ± 0.1 mm
Percent inhibition of fungal mycelial growth (Aspergillus flavus): 41.30%
Percent inhibition of fungal mycelial growth (Aspergillus niger): 46.62%
Diameter of Inhibition Zones (P. aeruginosa): *12 ± 0.3 mm

CO[C@H]1O[C@H](CO)[C@@H](O)[C@H](O)[C@H]1O [Compound 1, methyl α-D-glucopyranoside, reference compound]
antibacterial activity (tested bacteria; all tested bacteria): did not show any antibacterial activity
